HCT116 PTEN-null – growth suppression of PTEN-null HCT116, primary screen, cell-based, CellTiter-Glo; HCT116 PTEN-null viability, 60 h; active compounds read low; viability, % at 10 µM; hit rate 1.2% among 140,000; AID 827, 2007;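 active = viability at or below a set limit, 4 SD under the median of all tested compounds, cut at about 3.7% in these data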;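 note: PTEN knockout HCT116 line with beta catenin targeted HCT116 as companion control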
HCT116 bCat-KO – primary screen for growth suppressors in beta-catenin knockout HCT116 cells (colon tumor, human) | viability, % at 10 µM | HCT116 beta-catenin knockout viability, CellTiter-Glo, 60 h; active compounds read low | hit rate 1.5% among 140,000;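 active = viability at or under a set limit, the compound median less 4 SD, cut at about 6% in these data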;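 note: 0% = Hyamine 1622 control at 20 µM and 100% = untreated cell control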
Lung fibro prol – antiproliferative effect on LL 47 fibroblasts – human, LL 47 cells, CellTiter-Glo luminescence, primary screen; AID 719, 2007; LL 47 human lung fibroblast viability, ATP luminescence; active compounds read low; hit rate 1.1% among 85,000; viability, % at 10 µM;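 active = viability at or below 50% in the single dose screen; inactive = viability above 50%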;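 note: compound exposure lasted 72 h before the ATP readout; 100% = median luminescence of untreated cell-only wells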
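Assay system: human lung fibroblast line LL 47, low passage. Input: 1,150 fibroblasts seeded per well. Times: overnight cell rest, 72 h compound treatment at 37 °C. Evaluation: % viability of median cell-only signal. Technique: luminescent ATP detection, CellTiter-Glo. Control set: cell-only wells, no compound.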
HUVEC prolif 384 – inhibitors of HUVEC proliferation, primary screen, cell-based, 384-well; CellTiter-Glo luminescence, 72 h; active compounds read low; viability, % at 10 µM (by protocol); hit rate 1.1% among 86,000; AID 648, 2007;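 active = viability at or below 30%; inactive = viability above 30%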;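 note: 100% = median luminescence of DMSO-only cell control wells on each plate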
H69AR growth 86K – proliferation blockers of H69AR lung cancer cells, primary screen, cell-based, human, 86K library | H69AR lung tumor viability, ATP luminescence, 72 h; active compounds read low | viability, % at 10 µM | hit rate 6% among 85,000 | AID 598, 2007;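 active = viability at or below 40%; inactive = viability above 40%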;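 note: multidrug resistant small cell line overexpressing MRP-1 efflux transporter; 100% = mean luminescence of untreated control wells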
Phagocyt inh – inhibitors of macrophage phagocytosis, primary screen, imaging, J774A.1 cells, IgG beads; J774A.1 macrophage IgG-bead phagocytosis; inhibition, % at 5 µM; hit rate 0.07% among 110,000; AID 1029, 2008;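 active = inhibition above the mean of the plate negative controls plus 5 SD, cut at about 13% in these data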;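 note: phagocytic index as fraction of beads internalized from green versus red external bead signal; plate controls were DMSO negative control for no effect and cytochalasin-D positive control for full effect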
Starred values were filed as active, the others as inactive; x = no result given; [ ] = another dose, or the depositor's remark. The entries come from a sample that favours hits as a whole.

SMILES | HCT116 PTEN-null | HCT116 bCat-KO | Lung fibro prol | HUVEC prolif 384 | H69AR growth 86K | Phagocyt inh
Cc1oc2nc(SCC(=O)NC3CCCCC3)nc(N)c2c1C | x | x | 93 | 94 | 80 | x
Cc1cc2c(cc1C)CSC(c1ccc3ccccc3c1O)SC2 | 91 | 102 | 98 | 91 | 38* | 0
O=C(CN1CCOCC1)Nc1ccc(OCc2ccccc2)cc1 | 81 | 86 | 102 | 86 | 6.9* | -1
Cc1ccc2c(Cl)cc(Cl)c(OCC(=O)Nc3ccc(C)c(S(=O)(=O)N(C)C)c3)c2n1 | 65 | 69 | x | x | x | -11
COCC(C)n1c(C)cc(C(=O)COC(=O)c2c(C)nn(-c3ccccc3)c2C)c1C (centres undefined) | 81 | 77 | 94 | 100 | 87 | -1
COc1ccc(OC)c(C(=O)c2coc3ccc(O)cc23)c1 | 106 | 98 | 99 | 78 | 24* | -1
Nc1nc(-c2ccc(Cl)cc2)c(N=Nc2ccc(S(=O)(=O)N3CCOCC3)cc2)s1 | 3.7* | 19 | x | x | x | -6
O=S(=O)(Nc1cc(Sc2cccc3cccnc23)c(O)c2ccccc12)c1ccccc1 | 1.2* | 1.3* | x | x | x | -3
Cc1cnc(C(=O)Nc2ccc(N3CCN(C(=O)OC(C)(C)C)CC3)cc2)cn1 | 12 | 16 | 60 | 72 | 28* | 3
Cc1cc(Cl)ccc1OCCCC(=O)NCCN1C(=O)S/C(=C\c2cccnc2)C1=O | 67 | 73 | x | x | x | x
O=c1oc2c3c4c(cc2cc1-c1nc2ccccc2[nH]1)CCCN4CCC3 | x | x | 84 | 56 | 1.5* | x
CC(=O)N1C(=O)CC(C)N(C(C)=O)c2ccc([N+](=O)[O-])cc21 (centres undefined) | 105 | 101 | x | x | x | 1
O=C(CCC1COc2ccccc2O1)Nc1ccc(Cl)cn1 (centres undefined) | 44 | 49 | 87 | 15* | 92 | 1
Cc1cc(C)cc(NC(=O)CSCc2nc3c(nnn3Cc3ccc(F)cc3)c(=O)[nH]2)c1 | x | x | 100 | 85 | 96 | x
COc1ccc(CNC(=O)c2ccc(Br)o2)cc1 | 101 | 101 | x | x | x | x
CCOc1ccc(N2C(=O)CC(SC(=NC)Nc3ccc4c(c3)OCO4)C2=O)cc1 (centres undefined) | 107 | 100 | x | x | x | -1
O=C(Nc1cccc(-c2cn3ccccc3n2)c1)c1cc2ccccc2oc1=O | 1.8* | 2.8* | x | x | x | 3
CCOc1ccc(C2=NNC(c3cccs3)=Nc3ccc(OC)cc32)cc1OCC | 76 | 77 | 83 | 71 | 38* | x
O=C(Cc1cccs1)NCCSc1c(-c2ccc(Cl)cc2)[nH]c2ccccc12 | 12 | 4.7* | x | x | x | x
OC[C@H]1O[C@@H](n2cnc3c(NC4CCCC4)ncnc32)[C@H](O)[C@@H]1O | 94 | 88 | 98 | 73 | 75 | x
CCOc1ccccc1/C=C(/NC(=O)c1ccccc1)C(=O)N(CC)CC | 81 | 89 | x | x | x | x
COc1ccc(NC(=O)c2cnc(C)cn2)c2ncccc12 | 11 | 11 | 49* | 27* | 2.8* | -1
COc1ccccc1N1CCN(c2cc(C)nc3nc(C)nn23)CC1 | 92 | 87 | 99 | 99 | 40* | x
Cc1nc(NCc2ccco2)c2c(C)c(C)sc2n1 | 2.2* | 1.7* | 27* | 3.5* | 34* | -1
O=C(COc1nc2ccccc2nc1N1CCOCC1)N1CCc2ccccc21 | 54 | 37 | 40* | 76 | 36* | 1
SMILES | HCT116 PTEN-null | HCT116 bCat-KO | Lung fibro prol | HUVEC prolif 384 | H69AR growth 86K | Phagocyt inh
NC(=O)C1CCCN(C(=S)Nc2cccc3ccccc23)C1 (centres undefined) | 92 | 96 | x | x | x | -5
CCCCCCOc1ccc(/C(N)=N/O)cc1 | 83 | 96 | 92 | 80 | 35* | -1
CCCNS(=O)(=O)c1cccc2cccnc12 | 92 | 95 | 94 | 97 | 102 | 0
CCOC(=O)c1c(NC(=O)Cc2cccs2)sc(C(=O)NC2CCCC2)c1C | 85 | 84 | 75 | 50 | 28* | 2
O=C(COC(=O)Cc1ccccc1F)Nc1cc(S(=O)(=O)N2CCOCC2)ccc1N1CCCC1 | 93 | 94 | x | x | x | -9
CCCN(CCC)S(=O)(=O)c1ccc(C(=O)Nc2nc3c(s2)CCc2ccccc2-3)cc1 | 2.9* | 3.1* | x | x | x | -11
Cc1nc2ccc(S(=O)(=O)Nc3ccccc3C)cc2s1 | 56 | 56 | 91 | 67 | 33* | 0
O=C(CNc1ccccc1)c1ccc([N+](=O)[O-])cc1 | 88 | 95 | x | x | x | -5
CCc1nc(N2CCCCC2C)c2oc3ccccc3c2n1 (centres undefined) | 34 | 26 | 68 | 44 | 22* | -2
O=C(COC(=O)c1cccc(NS(=O)(=O)c2ccc(F)c(F)c2)c1)NC(=O)NC1CCCCC1 | 75 | 83 | x | x | x | x
Cc1c(NC(=O)CSc2nnc(-c3cccc(Cl)c3)o2)c(=O)n(-c2ccccc2)n1C | 101 | 95 | 99 | 105 | 95 | 0
Cc1cccc(-c2nc(CN3CCCC(C(=O)NC4CCC(C)CC4)C3)c(C)o2)c1 (centres undefined) | 23 | 20 | 99 | 12* | 65 | x
COC(=O)c1cc(N2C(=O)C3C(C2=O)C2(C)C=CC3(C)O2)ccc1Cl (centres undefined) | 90 | 90 | 58 | 61 | 0.7* | 0
CCOc1ccc(NC(=O)c2cc3n(n2)C(C(F)(F)F)CC(c2ccco2)N3)cc1 (centres undefined) | 93 | 72 | 37* | 97 | 63 | 0
CC(CCc1ccccc1)NC(=O)C(=O)NCCc1ccccc1 (centres undefined) | 98 | 101 | x | x | x | -3
Oc1c(Cl)cc(Cl)cc1Sc1cc(Cl)cc(Cl)c1O | 4 | 4.0* | 84 | 33 | 14* | x
Cc1cccc(-n2nnc(C(=O)NC3CCCc4ccccc43)c2N)c1 (centres undefined) | 57 | 64 | 94 | 67 | 19* | x
CCOc1ccc(-n2c(N)c(C(=O)NCc3ccco3)c3nc4ccccc4nc32)cc1 | 9 | 12 | 104 | 86 | 11* | 0
O=C(Cc1ccccc1)NNC(=O)c1cnccn1 | 99 | 97 | x | x | x | -10
Cc1nc(Nc2ncc3c(n2)CCCC3=O)nc2ccccc12 | x | x | 104 | 95 | 102 | x
CCC1CCC(c2nnc(-c3ccc([N+](=O)[O-])cc3)o2)CC1 (centres undefined) | 82 | 82 | x | x | x | -6
CCCCCCCCCn1c2c(c(=N)c3c1CCC3)CCC2 | 1.6* | 1.9* | 28* | 3.9* | 8.6* | x
CCOC(=O)C(C)(C)N(Cc1ccc(Cl)cc1)S(=O)(=O)c1ccc(Cl)c([N+](=O)[O-])c1 | 1.6* | 1.1* | x | x | x | -3
COc1ccc(N/N=C(\C=N\O)C(=O)c2ccc(OC)cc2)cc1 | 22 | 19 | 53 | 38* | 26* | 3

Screening results from PubChem BioAssay.
